How the values were obtained:
[1] = Intrinsic cytotoxicity against human MES-SA/Dx5 cells; assay type: functional
Outline: (§1)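 MES-SA/DX5 (P-gp-overexpressing human sarcoma) cells seeded at 1.2 × 10⁴ cells/well and incubated 24 h at 37 °C. They were then exposed for 60 h to varying concentrations of test compound, with or without 100 nM Taxol. Survival was read by Cell Counting Kit-8, and GI₅₀/EC₅₀ were taken from the concentration series.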

Cytochrome P450 3A4 = Cytochrome P450 3A4 (Homo sapiens, UniProt P08684); assay: Inhibition of human CYP3A4; assay type: ADME
Sequence of Cytochrome P450 3A4 (P08684 whole entry): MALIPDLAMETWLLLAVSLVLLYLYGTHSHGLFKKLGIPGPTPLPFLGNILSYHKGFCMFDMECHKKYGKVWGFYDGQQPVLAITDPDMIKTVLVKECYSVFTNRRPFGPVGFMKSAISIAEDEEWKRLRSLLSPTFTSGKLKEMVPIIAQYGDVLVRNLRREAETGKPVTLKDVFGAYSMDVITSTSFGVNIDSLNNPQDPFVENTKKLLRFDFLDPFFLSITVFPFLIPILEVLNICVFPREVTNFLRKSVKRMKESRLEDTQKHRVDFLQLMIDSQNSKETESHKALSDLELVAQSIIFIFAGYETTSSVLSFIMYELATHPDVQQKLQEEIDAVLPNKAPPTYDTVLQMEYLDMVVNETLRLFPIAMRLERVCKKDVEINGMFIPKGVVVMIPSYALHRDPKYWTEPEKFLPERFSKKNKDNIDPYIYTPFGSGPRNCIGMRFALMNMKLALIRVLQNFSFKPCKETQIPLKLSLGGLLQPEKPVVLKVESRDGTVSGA

[2] = Cytotoxicity against human MES-SA/Dx5 cells; assay type: functional, cell-based; outline: as §1

Row | SMILES | GI50 [1] [µM] | IC50 (Cytochrome P450 3A4) [µM] | IC50 [2] [µM]
1 | COc1cc2c(cc1OC)CN(C(=O)C13CC4CC(C1)CC(c1ccc(OCC(=O)Nc5cccc(C#N)c5)cc1)(C4)C3)CC2 | > 20 | > 5 | 
2 | COc1cc2c(cc1OC)CN(C(=O)C13CC4CC(C1)CC(c1ccc(OCC(=O)Nc5cccc(C(F)(F)F)c5)cc1)(C4)C3)CC2 | 12.1 |  | 
3 | COC(=O)c1cccc(NC(=O)COc2ccc(C34CC5CC(CC(C(=O)N6CCc7cc(OC)c(OC)cc7C6)(C5)C3)C4)cc2)c1 | > 20 |  | 
4 | COC(=O)c1ccccc1NC(=O)COc1ccc(C23CC4CC(CC(C(=O)N5CCc6cc(OC)c(OC)cc6C5)(C4)C2)C3)cc1 | > 20 | 3.79 | 
5 | COc1ccc(CCN(C)CCCC(C#N)(c2ccc(OC)c(OC)c2)C(C)C)cc1OC (stereo not given) | > 20 |  | 
6 | COC(=O)c1cccc(NC(=O)COc2ccc(C34CC5CC(CC(C(=O)N6CCN(Cc7cccc(OC)c7)CC6)(C5)C3)C4)cc2)c1 | 13.2 | 0.82 | 
7 | COC(=O)c1cccc(NC(=O)COc2ccc(C34CC5CC(CC(C(N)=O)(C5)C3)C4)cc2)c1 | 14.3 |  | 
8 | COc1cc2c(cc1OC)CN(C(=O)C13CC4CC(C1)CC(c1ccc(OCC(=O)Nc5cccc(C(=O)NCc6ccco6)c5)cc1)(C4)C3)CC2 | > 20 |  | 
9 | COC(=O)c1cccc(NC(=O)COc2ccc(C34CC5CC(CC(C(=O)N6CCN(Cc7ccc(C(F)(F)F)cc7)CC6)(C5)C3)C4)cc2)c1 | > 20 | 2.03 | 
10 | COC(=O)c1ccc(NC(=O)COc2ccc(C34CC5CC(CC(C(=O)N6CCc7cc(OC)c(OC)cc7C6)(C5)C3)C4)cc2)cc1 | 14.3 |  | 
11 | COc1cc2c(cc1OC)CN(C(=O)C13CC4CC(C1)CC(c1ccc(OCC(=O)Nc5cccc6cccnc56)cc1)(C4)C3)CC2 | > 20 |  | 
12 | COC(=O)c1cccc(NC(=O)COc2ccc(C34CC5CC(CC(C(=O)OCc6ccccc6)(C5)C3)C4)cc2)c1 | > 20 |  | 
13 | COC(=O)c1cccc(NC(=O)COc2ccc(C34CC5CC(CC(C(=O)Nc6ccc(C(C)(C)C)cc6)(C5)C3)C4)cc2)c1 | > 20 |  | 
14 | COC(=O)c1cccc(NC(=O)COc2ccc(C34CC5CC(CC(C(=O)NCc6ccc(OC)c(OC)c6)(C5)C3)C4)cc2)c1 | > 20 |  | 
15 | COC(=O)c1cccc(NC(=O)COc2ccc(C34CC5CC(CC(C(=O)NCCN(C)C)(C5)C3)C4)cc2)c1 | > 20 |  | 
16 | COc1cc2c(cc1OC)CN(C(=O)C13CC4CC(C1)CC(c1ccc(OCC(=O)Nc5cccc(C(N)=O)c5)cc1)(C4)C3)CC2 | 16.3 |  | 
17 | CC(=O)O[C@H]1C(=O)[C@@]2(C)[C@H]([C@H](OC(=O)c3ccccc3)[C@]3(O)C[C@H](OC(=O)[C@H](O)[C@@H](NC(=O)c4ccccc4)c4ccccc4)C(C)=C1C3(C)C)[C@]1(OC(C)=O)CO[C@@H]1C[C@@H]2O [PACLITAXEL] | 7.54 |  | 7.54
18 | COC(=O)c1cccc(NC(=O)COc2ccc(C34CC5CC(CC(C(=O)N6CCN(Cc7ccc(F)cc7)CC6)(C5)C3)C4)cc2)c1 | > 20 |  | 
19 | COC(=O)c1cccc(NC(=O)COc2ccc(C34CC5CC(CC(C(=O)N6CCN(Cc7ccc(OC)cc7)CC6)(C5)C3)C4)cc2)c1 | 14 | 0.89 | 
